Measurements of several laboratories.
Organism: Escherichia coli
Effect on: microbial growth

SMILES | technique | cells | strain | time | MIC
Cc1[nH]c(C(=O)Nc2ccc(-c3n[nH]c(=O)o3)cc2N2CC[C@H](N)C2)c(Cl)c1Cl.Cl | broth dilution | – | ATCC25922 | – | 8 µg/mL
CC(O)CSc1nnc(COc2ccc(Cl)cc2Br)n1-c1ccccc1 (stereo not drawn) | – | – | – | – | 20500 µg/mL
C[C@H]1[C@H](NC(=O)/C(=N\OC(C)(C)C(=O)O)c2csc(N)n2)C(=O)N1S(=O)(=O)O | broth dilution | – | – | – | ≤ 0.06 µg/mL
C[C@@H](O)[C@H]1C(=O)N2C(C(=O)O)=C(S[C@@H]3CN[C@H](C(=O)N(C)C)C3)[C@H](C)[C@H]12 | broth dilution | – | ATCC25922 | 20 h | < 0.5 µg/mL
CC(C)(C)OC(=O)N[C@H]1CCN(c2cc(C(=O)NCC(=O)O)ccc2NC(=O)c2cc(Br)c(Br)[nH]2)C1 | broth dilution | – | ATCC25922 | – | > 32 µg/mL
O=C(O)c1cn(C2CC2)c2cc(N3CCNCC3)c(F)cc2c1=O | – | K12 | MG1655 | – | 2 µM
COc1ccc(C2c3c(C)nn(-c4ccccc4)c3NN2C(=O)c2ccncc2)cc1 (stereo not drawn) | – | – | MTCC739 | 24 h | 32 µg/mL
C[C@@H](O)[C@H]1C(=O)N2C(C(=O)O)=C(S[C@@H]3CN[C@H](C(=O)N(C)C)C3)[C@H](C)[C@H]12 | broth dilution | – | – | – | ≤ 0.06 µg/mL
CN[C@@H]1[C@@H](O[C@H]2O[C@H](CO)[C@@H](N)[C@H](O)[C@H]2O)OC2C[C@@H](N)[C@@H](O[C@H]3[C@H](O)[C@@H](O)[C@H](N)C[C@@H]3N)OC2[C@@H]1O (stereo partly drawn) | – | – | – | 24 h | 2.5 to 5 µM
Cc1nn(-c2ccccc2)c2c1C(c1c[nH]c3ccccc13)N(C(=O)c1ccncc1)N2 (stereo not drawn) | – | – | MTCC739 | 24 h | > 100 µg/mL
O=C(C=Cc1ccc(O)c(O)c1)Oc1cccc2cccnc12 | broth dilution | – | ATCC25922 | – | 4 µg/mL
Cc1[nH]c(C(=O)Nc2ccc(-c3n[nH]c(=O)o3)cc2N2CCC[C@H](N)C2)c(Cl)c1Cl.Cl | broth dilution | – | ATCC25922 | – | 16 µg/mL
O=C(C=Cc1ccc(O)c(O)c1)OCCc1ccccc1 | broth dilution | – | ATCC25922 | – | 32 µg/mL
CC(O)CSc1nnc(-c2ccccc2)n1-c1ccccc1 (stereo not drawn) | – | – | – | – | 11000 µg/mL
CCC(C)CCCC(=O)N[C@@H](CCN)C(=O)N[C@H](C(=O)N[C@@H](CCN)C(=O)N[C@H]1CCNC(=O)[C@H]([C@@H](C)O)NC(=O)[C@H](CCN)NC(=O)[C@H](CCN)NC(=O)[C@H](CC(C)C)NC(=O)[C@@H](CC(C)C)NC(=O)[C@H](CCN)NC1=O)[C@@H](C)O (stereo partly drawn) | broth dilution | – | – | – | 0.25 µg/mL
Cc1[nH]c(C(=O)Nc2ccc(C(=O)NCC(=O)O)cc2N2CC[C@H](N)C2)c(Cl)c1Cl.Cl | broth dilution | – | ATCC25922 | – | > 32 µg/mL
COc1cc(Cc2cnc(N)nc2N)cc(OC)c1OC | broth dilution | – | ATCC25922 | – | 8 µg/mL
Cc1nn(-c2ccccc2)c2c1C(c1ccc(N(C)C)cc1)N(C(=O)c1ccncc1)N2 (stereo not drawn) | – | – | MTCC739 | 24 h | > 100 µg/mL
C[C@H]1COc2c(N3CCN(C)CC3)c(F)cc3c(=O)c(C(=O)O)cn1c23 | – | – | BW25113 | – | 0.16 µg/mL
Cl.N[C@@H]1CCN(c2cc(C(=O)NCC(=O)O)ccc2NC(=O)c2cc(Br)c(Br)[nH]2)C1 | broth dilution | – | ATCC25922 | – | > 32 µg/mL
CC1(C)S[C@@H]2[C@H](NC(=O)[C@H](N)c3ccc(O)cc3)C(=O)N2[C@H]1C(=O)O | broth dilution | – | – | – | ≤ 0.06 µg/mL
Cc1[nH]c(C(=O)Nc2ccc(C(=O)NCc3n[nH]c(=O)o3)cc2N2CCNCC2)c(Cl)c1Cl.Cl | broth dilution | – | ATCC25922 | – | > 32 µg/mL
CO/N=C(\C(=O)N[C@@H]1C(=O)N2C(C(=O)O)=C(CSc3nc(=O)c(O)nn3C)CS[C@H]12)c1csc(N)n1 | broth dilution | – | – | – | ≤ 0.5 µg/mL
CC1(C)S[C@@H]2[C@H](NC(=O)[C@H](N)c3ccccc3)C(=O)N2[C@H]1C(=O)O | broth dilution | – | ATCC25922 | – | 4 µg/mL
Cc1[nH]c(C(=O)Nc2ccc(C(=O)NCC(=O)O)cc2N2CCNCC2)c(Cl)c1Cl.Cl | broth dilution | – | ATCC25922 | – | > 32 µg/mL
Nc1ccccc1OC(=O)C=Cc1ccc(O)c(O)c1 | broth dilution | – | ATCC25922 | – | 8 µg/mL
Cc1nn(-c2ccccc2)c2c1C(c1ccc(Cl)cc1)N(C(=O)c1ccncc1)N2 (stereo not drawn) | – | – | MTCC739 | 24 h | > 100 µg/mL
CC(C)NCC(COc1cccc2ccccc12)OC(=O)C=Cc1ccc(O)c(O)c1 (stereo not drawn) | broth dilution | – | ATCC25922 | – | 64 µg/mL
Cc1[nH]c(C(=O)Nc2ccc(C(=O)NCC(=O)O)cc2N2CC[C@@H](NC(=O)OC(C)(C)C)C2)c(Cl)c1Cl | broth dilution | – | ATCC25922 | – | > 32 µg/mL
CC(O)CSc1nnc(-c2cc3ccccc3o2)n1-c1ccccc1 (stereo not drawn) | – | – | – | – | 10000 µg/mL
